Experimental data: ChEMBL document CHEMBL3580553, “Potent and Nontoxic Chemosensitizer of P-Glycoprotein-Mediated Multidrug Resistance in Cancer: Synthesis and Evaluation of Methylated Epigallocatechin, Gallocatechin, and Dihydromyricetin Derivatives” (J Med Chem, 2015)
The source made the active and inactive calls. The calls are words filed in the database; no cut-off is given here.

How the values were obtained:
[1] = Cytotoxicity against human LCC-6 cells after 3 days by MTS assay; type: functional, cell-based; details: LCC-6, 72 h
[2] = Cytotoxicity against human MDA435/LCC6MDR cells after 3 days by MTS assay; type: functional, cell-based; details: 72 h
[3] = system: L929; test: Cytotoxicity against mouse L929 cells after 3 days by MTS assay; type: cell-based; details: L929, 72 h
[4] = molecular target: T1, ATP-dependent translocase ABCB1 (Homo sapiens, UniProt P08183); test: Modulation of P-gp (unknown origin) transfected in human MDA435/LCC6MDR cells assessed as reversible of paclitaxel resistance measured as IC50 for paclitaxel at 1 uM after 5 days by CellTiter 96 Aqueous assay relative to PTX alone treated cell; type: cell-based; details: 120 h
[5] = Selectivity index, ratio of IC50 for mouse […] cells to EC50 for modulation of P-gp (unknown origin) transfected in human MDA435/LCC6MDR cells assessed as reversing paclitaxel resistance; parameters: species or system L929
[6] = molecular target: Multidrug resistance-associated protein 1 (Homo sapiens, UniProt P33527); test: Modulation of MRP1 (unknown origin) transfected in human 2008/MRP1 cells assessed as potentiation of doxorubicin-induced cytotoxicity measured as doxorubicin IC50 at 1 uM after 5 days by MTS assay relative to doxorubicin alone treated cell; type: cell-based; details: 2008/mrp1, 120 h
Summary of the method: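 After 5 days at 37 °C, viability was read by MTS. Doxorubicin IC50 came from nonlinear regression, and RF = IC50 without/with modulator. Parental 2008/P cells served as reference. N = 2−4, triplicates, mean ± SEM.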

[7] = molecular target: T2, Broad substrate specificity ATP-binding cassette transporter ABCG2 (Homo sapiens, UniProt Q9UNQ0); test: Modulation of BCRP (unknown origin) transfected in human HEK293/R2 cells assessed as potentiation of topotecan-induced cytotoxicity measured as topotecan IC50 at 1 uM after 5 days by MTS assay relative to topotecan alone treated cell; type: cell-based; details: hek293/r2, 120 h
T2 sequence (Q9UNQ0 whole entry): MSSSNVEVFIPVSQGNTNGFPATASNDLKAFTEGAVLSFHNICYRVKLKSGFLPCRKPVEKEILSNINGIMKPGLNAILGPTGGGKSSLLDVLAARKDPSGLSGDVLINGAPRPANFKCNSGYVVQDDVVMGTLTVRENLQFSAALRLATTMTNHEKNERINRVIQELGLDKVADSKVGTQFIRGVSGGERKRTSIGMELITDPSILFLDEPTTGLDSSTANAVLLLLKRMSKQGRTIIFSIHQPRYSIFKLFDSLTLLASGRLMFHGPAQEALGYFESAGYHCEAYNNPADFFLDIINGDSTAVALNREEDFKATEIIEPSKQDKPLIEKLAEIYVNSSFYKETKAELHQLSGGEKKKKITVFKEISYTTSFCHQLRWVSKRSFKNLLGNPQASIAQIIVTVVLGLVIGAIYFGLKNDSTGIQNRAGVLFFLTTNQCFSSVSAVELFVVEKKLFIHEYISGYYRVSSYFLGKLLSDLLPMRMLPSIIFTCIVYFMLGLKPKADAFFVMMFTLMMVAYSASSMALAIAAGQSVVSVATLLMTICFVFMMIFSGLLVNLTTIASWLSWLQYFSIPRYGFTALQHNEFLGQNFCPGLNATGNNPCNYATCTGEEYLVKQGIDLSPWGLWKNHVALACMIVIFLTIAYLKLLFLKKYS
Summary of the method: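 Incubated 5 days at 37 °C; viability by MTS. Topotecan IC50 came from nonlinear regression, and RF = IC50 without/with modulator. Empty-vector HEK293/pcDNA3.1 served as reference. N = 2−4, triplicates, mean ± SEM.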

[8] = Drug uptake in human LCC-6 cells at 20 uM after 150 mins by spectrofluorometry; type: ADME, cell-based; details: lcc-6, 2.5 h
Summary of the method: (§1)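 LCC6 or LCC6MDR cells (3 × 10⁶) incubated with 20 or 200 μM compound or DOX, 37 °C, 150 min. Compound: pellet extracted with methanol, supernatant by reversed-phase C18 HPLC, methanol eluent, 1 mL/min, UV detection at 308 or 270 nm. DOX: lysis buffer, fluorescence by spectrofluorometer. N = 2–3, mean ± SEM.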

[9] = P-gp (unknown origin)- mediated durg uptake in human MDA435/LCC6MDR cells at 20 uM after 150 mins by spectrofluorometry relative to control; type: ADME, cell-based; details: 2.5 h; summary of the method: as §1
[10] = Drug uptake in human LCC-6 cells at 200 uM after 150 mins by spectrofluorometry; type: ADME, cell-based; details: lcc-6, 2.5 h; summary of the method: as §1
[11] = P-gp (unknown origin)- mediated durg uptake in human MDA435/LCC6MDR cells at 200 uM after 150 mins by spectrofluorometry relative to control; type: ADME, cell-based; details: 2.5 h, in the assay text read “by HPLC” for “by spectrofluorometry”; summary of the method: as §1
[12] = Modulation of P-gp (unknown origin) transfected in human MDA435/LCC6MDR cells assessed as reversible of paclitaxel resistance measured as IC50 for paclitaxel at 1 uM after 5 days by CellTiter 96 Aqueous assay
[13] = molecular target: T1, ATP-dependent translocase ABCB1; test: Modulation of P-gp (unknown origin) transfected in human MDA435/LCC6MDR cells assessed as reversible of paclitaxel resistance measured as IC50 for paclitaxel at 10 uM after 5 days by CellTiter 96 Aqueous assay relative to PTX alone treated cell; type: cell-based; details: 120 h
Summary of the method: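 They were held 5 days at 37 °C and viability read by CellTiter 96 AQueous (MTS). […] RF = IC50 of PTX without modulator / IC50 with modulator.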

[14] = molecular target: T1, ATP-dependent translocase ABCB1; test: Modulation of P-gp (unknown origin) transfected in human MDA435/LCC6MDR cells assessed as induction of intracellular doxorubicin accumulation at 2 uM after 150 mins by spectrofluorometric analysis relative to control; type: cell-based; details: 2.5 h
Summary of the method: (§2)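 LCC6 or LCC6MDR cells (1 × 10⁶) incubated with 20 μM DOX plus 2 μM modulator, 150 min at 37 °C; 0.2% DMSO as negative control; cells washed in cold PBS, lysed in 0.75 M HCl/0.2% Triton X-100 in isopropanol; supernatant DOX fluorescence read by spectrofluorometry.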

[15] = organism: Homo sapiens; test: Modulation of P-gp (unknown origin) transfected in human MDA435/LCC6MDR cells assessed as restoration of intracellular doxorubicin accumulation after 150 mins by spectrofluorometric analysis relative to parental cells; type: cell-based; summary of the method: as §2
[16] = organism: Homo sapiens; test: Modulation of P-gp (unknown origin) transfected in human MDA435/LCC6MDR cells assessed as restoration of intracellular doxorubicin accumulation at 3 uM after 150 mins by spectrofluorometric analysis relative to parental cells; type: cell-based
Summary of the method: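 LCC6MDR cells with 20 μM DOX and modulator at 0, 0.05, 0.1, 0.5, 1, 3 or 8 μM; cells lysed and intracellular DOX measured by spectrofluorometry. N = 2–5 independent experiments, mean ± SEM.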

[17] = system: LCC-6; test: Effect on doxorubicin efflux in human LCC-6 cells measured at 1.5 uM after 30 to 150 mins by spectrofluorometry relative to control; type: functional, cell-based
Summary of the method: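 Efflux: LCC6 or LCC6MDR cells preloaded with 20 μM DOX 1 h at 37 °C, washed in PBS, resuspended in DMEM ± 1.5 μM modulator; samples at 0, 30, 60, 90, 120, 150 min chilled on ice; intracellular DOX by spectrofluorometry. DMSO control; N = 3–4, mean ± SEM.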

[18] = system: LCC6MDR (human); test: Inhibition of P-gp-mediated doxorubicin efflux in human LCC6MDR cells measured at 1.5 uM after 30 to 150 mins by spectrofluorometry relative to control
[19] = Drug uptake in human LCC-6 cells at 20 uM after 150 mins by spectrofluorometry relative to P-gp expressing cells; type: ADME, cell-based; details: lcc-6, 2.5 h; summary of the method: as §1
[20] = system: LCC-6; test: Effect on doxorubicin influx in human LCC-6 cells measured at 1.5 uM after 30 to 150 mins by spectrofluorometry relative to control; type: functional, cell-based

T1 sequence (P08183 whole entry): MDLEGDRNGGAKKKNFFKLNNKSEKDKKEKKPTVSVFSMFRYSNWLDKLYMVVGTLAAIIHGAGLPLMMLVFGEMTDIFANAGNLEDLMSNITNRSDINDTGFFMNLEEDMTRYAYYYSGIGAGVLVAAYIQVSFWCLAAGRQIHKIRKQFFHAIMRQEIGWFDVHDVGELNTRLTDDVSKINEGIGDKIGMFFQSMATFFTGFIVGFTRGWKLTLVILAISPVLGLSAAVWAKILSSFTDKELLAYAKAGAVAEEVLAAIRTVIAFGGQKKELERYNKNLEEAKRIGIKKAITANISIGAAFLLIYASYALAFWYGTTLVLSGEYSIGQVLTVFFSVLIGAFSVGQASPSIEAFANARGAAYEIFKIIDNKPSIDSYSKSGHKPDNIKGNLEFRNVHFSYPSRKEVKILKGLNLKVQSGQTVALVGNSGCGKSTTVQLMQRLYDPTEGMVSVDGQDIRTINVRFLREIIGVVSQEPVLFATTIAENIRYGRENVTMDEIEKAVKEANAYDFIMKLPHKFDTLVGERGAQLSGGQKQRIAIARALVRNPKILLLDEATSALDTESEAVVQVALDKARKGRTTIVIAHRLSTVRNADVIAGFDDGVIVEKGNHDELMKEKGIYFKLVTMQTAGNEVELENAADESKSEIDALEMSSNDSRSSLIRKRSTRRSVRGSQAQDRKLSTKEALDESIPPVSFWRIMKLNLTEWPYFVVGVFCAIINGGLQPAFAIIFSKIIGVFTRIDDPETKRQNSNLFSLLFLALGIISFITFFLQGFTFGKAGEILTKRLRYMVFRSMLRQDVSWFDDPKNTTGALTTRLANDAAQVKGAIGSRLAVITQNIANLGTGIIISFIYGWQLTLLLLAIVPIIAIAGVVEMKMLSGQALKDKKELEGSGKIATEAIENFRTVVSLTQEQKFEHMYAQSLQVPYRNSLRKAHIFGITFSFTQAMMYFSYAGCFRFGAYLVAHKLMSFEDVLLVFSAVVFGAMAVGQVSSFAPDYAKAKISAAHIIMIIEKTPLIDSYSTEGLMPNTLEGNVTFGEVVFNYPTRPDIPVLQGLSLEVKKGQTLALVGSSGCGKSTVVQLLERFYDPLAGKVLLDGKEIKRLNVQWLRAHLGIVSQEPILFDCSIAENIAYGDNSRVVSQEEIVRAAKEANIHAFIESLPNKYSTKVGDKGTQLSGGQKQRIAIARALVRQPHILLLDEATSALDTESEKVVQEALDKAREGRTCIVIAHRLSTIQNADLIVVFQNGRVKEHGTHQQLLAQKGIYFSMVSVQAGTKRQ
Chain of Multidrug resistance-associated protein 1 (P33527 whole entry): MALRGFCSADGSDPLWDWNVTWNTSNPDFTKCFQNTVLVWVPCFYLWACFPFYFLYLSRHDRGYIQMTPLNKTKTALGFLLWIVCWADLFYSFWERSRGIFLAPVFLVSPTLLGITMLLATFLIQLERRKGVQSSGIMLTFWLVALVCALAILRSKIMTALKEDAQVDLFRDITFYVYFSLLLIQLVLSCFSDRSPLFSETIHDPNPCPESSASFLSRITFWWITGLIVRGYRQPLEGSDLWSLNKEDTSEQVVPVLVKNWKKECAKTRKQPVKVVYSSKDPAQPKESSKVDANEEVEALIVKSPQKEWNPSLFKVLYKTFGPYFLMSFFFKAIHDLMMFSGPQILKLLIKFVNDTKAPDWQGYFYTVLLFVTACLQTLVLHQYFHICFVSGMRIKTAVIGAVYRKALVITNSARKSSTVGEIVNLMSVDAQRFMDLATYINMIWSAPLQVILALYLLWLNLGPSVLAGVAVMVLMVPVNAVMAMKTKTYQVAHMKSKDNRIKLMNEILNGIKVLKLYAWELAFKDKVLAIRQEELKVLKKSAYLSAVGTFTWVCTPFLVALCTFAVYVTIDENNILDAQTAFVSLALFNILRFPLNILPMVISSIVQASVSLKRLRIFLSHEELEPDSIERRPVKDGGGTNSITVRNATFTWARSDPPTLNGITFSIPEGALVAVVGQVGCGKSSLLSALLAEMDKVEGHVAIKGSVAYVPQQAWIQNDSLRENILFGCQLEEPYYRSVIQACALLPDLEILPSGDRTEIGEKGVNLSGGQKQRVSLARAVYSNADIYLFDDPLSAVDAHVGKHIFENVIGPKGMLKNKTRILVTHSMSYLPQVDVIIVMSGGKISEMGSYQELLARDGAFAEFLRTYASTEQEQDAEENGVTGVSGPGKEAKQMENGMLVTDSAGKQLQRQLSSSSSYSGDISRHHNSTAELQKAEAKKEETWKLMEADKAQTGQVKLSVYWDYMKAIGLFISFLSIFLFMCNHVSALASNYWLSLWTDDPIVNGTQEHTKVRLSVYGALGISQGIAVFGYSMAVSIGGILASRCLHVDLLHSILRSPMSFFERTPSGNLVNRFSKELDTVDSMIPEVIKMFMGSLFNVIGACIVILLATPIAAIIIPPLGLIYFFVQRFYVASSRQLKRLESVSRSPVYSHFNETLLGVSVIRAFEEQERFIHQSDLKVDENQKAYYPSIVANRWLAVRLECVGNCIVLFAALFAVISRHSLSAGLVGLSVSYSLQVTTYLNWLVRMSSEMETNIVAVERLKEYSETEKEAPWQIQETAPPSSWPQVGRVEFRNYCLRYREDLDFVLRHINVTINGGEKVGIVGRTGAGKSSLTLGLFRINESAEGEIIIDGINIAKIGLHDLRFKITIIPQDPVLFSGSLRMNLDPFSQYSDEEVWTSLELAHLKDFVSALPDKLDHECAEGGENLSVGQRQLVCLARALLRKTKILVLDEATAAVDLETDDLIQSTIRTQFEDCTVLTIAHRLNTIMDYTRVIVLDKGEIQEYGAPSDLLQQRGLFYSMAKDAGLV

| SMILES | IC50 [1] | IC50 [2] | IC50 [3] | Ratio [4] | Ratio IC50/EC50 [5] | Ratio [6] | Ratio [7] | Drug uptake [8] | Drug uptake [9] | Drug uptake [10] | Drug uptake [11] | IC50 [12] | Ratio [13] | fold change (FC) [14] | Activity [15] | Activity [16] | Activity [17] | inhibition [18] | Drug uptake [19] | Activity [20] |
| --- | --- | --- | --- | --- | --- | --- | --- | --- | --- | --- | --- | --- | --- | --- | --- | --- | --- | --- | --- | --- |
| COc1cc(OC)c2c(c1)O[C@H](c1cc(OC)c(OC)c(OC)c1)[C@@H](OC(=O)c1ccc(F)c(NC(=O)c3cc(OC)c(OC)c(OC)c3)c1)C2 | > 100 µM | > 100 µM | > 100 µM | 53.6 | >714 | 2.6 | 12.3 | Active | Not Active | Active | Not Active | 0.0027 µM |  |  |  |  |  |  |  |  |
| O=C(O[C@@H]1Cc2c(O)cc(O)cc2O[C@@H]1c1cc(O)c(O)c(O)c1)c1cc(O)c(O)c(O)c1 [EPIGALOCATECHIN GALLATE] | 69.1 µM | 56 µM | 82.3 µM | 1.2 |  |  |  |  |  |  |  |  | 1.2 |  |  |  |  |  |  |  |
| COc1cc(OC)c2c(c1)O[C@H](c1cc(OC)c(OC)c(OC)c1)[C@H](OC(=O)c1ccc(F)c(NC(=O)c3ccc(OC)c(OC)c3)c1)C2 | > 100 µM | > 100 µM | > 100 µM | 48.2 | >698 | 0.8 | 2.7 |  |  |  |  |  |  | 2.5 | Dose-dependent effect |  |  |  |  |  |
| COc1ccc(CCN(C)CCCC(C#N)(c2ccc(OC)c(OC)c2)C(C)C)cc1OC (stereo unspecified) |  |  |  |  |  |  |  |  |  |  |  |  |  |  | Dose-dependent effect | Active |  |  |  |  |
| COc1cc(OC)c2c(c1)O[C@H](c1cc(OC)c(OC)c(OC)c1)[C@H](OC(=O)c1ccc(F)c(NC(=O)c3cc(OC)c(OC)c(OC)c3)c1)C2 | > 100 µM | > 100 µM | > 100 µM | 43.8 | >467 | 0.9 | 2.3 |  |  |  |  |  |  | 2.7 |  | Active | inactive | Active |  |  |
| COc1cc(OC)c2c(c1)O[C@H](c1cc(OC)c(OC)c(OC)c1)[C@@H](OC(=O)c1ccc(F)c(NC(=O)c3ccc(OC)c(OC)c3)c1)C2 | > 100 µM | > 100 µM | > 100 µM | 31.4 | >585 | 2.6 | 10.4 |  |  |  |  | 0.0046 µM |  |  |  |  |  |  |  |  |
| COc1cccc2c1C(=O)c1c(O)c3c(c(O)c1C2=O)C[C@@](O)(C(=O)CO)C[C@@H]3O[C@H]1C[C@H](N)[C@H](O)[C@H](C)O1 [DOXORUBICIN] |  |  |  |  |  |  |  |  |  |  |  |  |  |  |  |  |  |  | Active |  |
| COc1cc(OC)c2c(c1)O[C@H](c1cc(OC)c(OC)c(OC)c1)[C@H](OC(=O)/C=C/c1cc(OC)c(OC)c(OC)c1)C2 | > 100 µM | > 100 µM | > 100 µM |  |  |  |  | Active | Not Active | Active | Not Active |  |  | 2.7 | Dose-dependent effect | Active | inactive | Active |  | inactive |
